Data published in ChEMBL document CHEMBL2069246, “Oxadiazoles in medicinal chemistry” (J Med Chem, 2012).

Assays:
[1] = Intrinsic clearance in human liver microsomes at 1 mg/ml; type: ADME, Microsome; details: read-out: CLH
How it was run: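 Compound incubated 45 min at 37 °C with human liver microsomes at 1 mg/mL. CLint is taken from the rate of parent disappearance.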

CYP2D6 = CYP2D6 (Homo sapiens, UniProt P10635); experiment: Time dependent inhibition of human recombinant CYP2D6 coexpressed in Escherichia coli at 50 uM using bufuralol as probe; type: ADME
CYP2D6, sequence (P10635 whole entry): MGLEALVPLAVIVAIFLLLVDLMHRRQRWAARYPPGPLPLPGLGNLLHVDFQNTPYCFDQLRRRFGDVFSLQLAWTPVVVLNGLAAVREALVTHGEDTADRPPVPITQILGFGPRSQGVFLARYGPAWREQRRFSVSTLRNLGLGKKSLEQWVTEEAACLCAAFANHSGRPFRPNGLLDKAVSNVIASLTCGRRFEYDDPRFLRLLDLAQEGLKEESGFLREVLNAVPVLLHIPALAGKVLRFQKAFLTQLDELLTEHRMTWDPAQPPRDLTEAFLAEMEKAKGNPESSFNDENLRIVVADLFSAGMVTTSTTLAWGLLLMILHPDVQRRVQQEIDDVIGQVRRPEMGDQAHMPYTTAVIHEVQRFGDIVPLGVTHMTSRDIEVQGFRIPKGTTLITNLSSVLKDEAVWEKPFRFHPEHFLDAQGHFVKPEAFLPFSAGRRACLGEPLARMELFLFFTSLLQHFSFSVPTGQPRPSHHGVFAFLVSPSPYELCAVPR
How it was run: (§1)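 Time-dependent inhibition of human recombinant P450s. Compound is preincubated 30 min at 37 °C with and without NADPH, then percent inhibition is read. Run at 10 and 50 μM, with the 50 μM value reported.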

Cytochrome P450 1A2 [2] = target: T1, Cytochrome P450 1A2 (Homo sapiens, UniProt P05177); experiment: Activity of human recombinant CYP1A2 assessed as enzyme contribution towards compound metabolism at 37 degC; type: ADME
T1 sequence (P05177 whole entry): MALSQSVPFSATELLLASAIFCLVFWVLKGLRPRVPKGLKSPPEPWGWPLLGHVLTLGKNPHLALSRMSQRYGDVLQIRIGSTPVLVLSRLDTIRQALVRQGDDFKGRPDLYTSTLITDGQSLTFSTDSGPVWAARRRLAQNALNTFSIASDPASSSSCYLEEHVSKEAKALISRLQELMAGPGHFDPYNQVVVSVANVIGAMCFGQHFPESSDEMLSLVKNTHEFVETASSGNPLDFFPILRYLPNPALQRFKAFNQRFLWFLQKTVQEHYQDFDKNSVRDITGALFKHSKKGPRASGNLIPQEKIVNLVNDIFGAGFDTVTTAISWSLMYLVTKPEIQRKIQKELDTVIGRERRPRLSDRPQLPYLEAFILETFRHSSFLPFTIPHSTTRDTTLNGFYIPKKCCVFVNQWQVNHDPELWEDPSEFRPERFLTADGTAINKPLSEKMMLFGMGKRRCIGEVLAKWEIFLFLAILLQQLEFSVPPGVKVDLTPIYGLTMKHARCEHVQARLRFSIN
How it was run: (§2)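 CYP reaction phenotyping with human recombinant P450 isoforms at 37 °C. Each isoform's share of compound metabolism is given as percent contribution relative to the other isoforms in the test.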

CYP1A2 = target: T2, CYP1A2 (Homo sapiens, UniProt P05177); experiment: Time dependent inhibition of human recombinant CYP1A2 coexpressed in Escherichia coli at 50 uM using phenacetin as probe; type: ADME; how it was run: as §1
T2 sequence (P05177 whole entry): T1 sequence (P05177 whole entry)

Cytochrome P450 2C19 [3] = target: T3, Cytochrome P450 2C19 (Homo sapiens, UniProt P33261); experiment: Inhibition of human recombinant CYP2C19 coexpressed in Escherichia coli; type: ADME
T3 sequence (P33261 whole entry, canonical isoform): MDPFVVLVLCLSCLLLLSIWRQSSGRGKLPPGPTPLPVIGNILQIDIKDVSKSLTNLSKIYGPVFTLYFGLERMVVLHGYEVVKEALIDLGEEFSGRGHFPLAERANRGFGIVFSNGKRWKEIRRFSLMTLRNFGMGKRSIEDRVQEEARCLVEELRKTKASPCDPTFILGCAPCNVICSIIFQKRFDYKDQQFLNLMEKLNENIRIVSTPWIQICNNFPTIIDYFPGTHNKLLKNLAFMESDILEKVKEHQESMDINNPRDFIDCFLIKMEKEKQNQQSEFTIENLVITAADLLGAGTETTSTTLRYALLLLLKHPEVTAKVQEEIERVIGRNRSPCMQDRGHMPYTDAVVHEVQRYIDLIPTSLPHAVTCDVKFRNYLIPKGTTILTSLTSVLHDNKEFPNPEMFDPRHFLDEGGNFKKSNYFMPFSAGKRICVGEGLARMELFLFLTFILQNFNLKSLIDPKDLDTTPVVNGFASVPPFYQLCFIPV
How it was run: (§3)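 Human recombinant cytochrome P450s at 37 °C. Read-out is inhibition of metabolic degradation of each isoform's substrate. Percent inhibition is measured at five test concentrations and converted to IC50.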

Cytochrome P450 1A2 [4] = target: T1, Cytochrome P450 1A2; experiment: Inhibition of human recombinant CYP1A2 coexpressed in Escherichia coli using phenacetin as probe; type: ADME; how it was run: as §3
Cytochrome P450 2C8 [5] = target: T4, Cytochrome P450 2C8 (Homo sapiens, UniProt P10632); experiment: Inhibition of human recombinant CYP2C8 coexpressed in Escherichia coli; type: ADME; how it was run: as §3
T4 sequence (P10632 whole entry): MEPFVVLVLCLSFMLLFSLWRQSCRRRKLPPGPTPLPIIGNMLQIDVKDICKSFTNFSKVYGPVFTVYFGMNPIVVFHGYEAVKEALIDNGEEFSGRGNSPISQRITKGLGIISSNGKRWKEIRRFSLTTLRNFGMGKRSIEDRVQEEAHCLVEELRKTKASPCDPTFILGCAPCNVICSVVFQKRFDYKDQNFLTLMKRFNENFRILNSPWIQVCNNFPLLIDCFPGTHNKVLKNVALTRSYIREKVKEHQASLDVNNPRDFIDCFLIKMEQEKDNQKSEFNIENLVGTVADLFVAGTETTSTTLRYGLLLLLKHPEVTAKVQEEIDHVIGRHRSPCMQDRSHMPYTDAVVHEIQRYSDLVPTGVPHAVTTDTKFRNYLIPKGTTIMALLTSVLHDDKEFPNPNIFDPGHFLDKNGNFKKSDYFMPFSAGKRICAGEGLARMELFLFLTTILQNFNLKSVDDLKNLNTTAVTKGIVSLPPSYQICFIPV

Cytochrome P450 3A4 [6] = target: T5, Cytochrome P450 3A4 (Homo sapiens, UniProt P08684); experiment: Activity of human recombinant CYP3A4 assessed as enzyme contribution towards compound metabolism at 37 degC; type: ADME; set-up: concentration or dose not given beside the values; how it was run: as §2
T5 sequence (P08684 whole entry): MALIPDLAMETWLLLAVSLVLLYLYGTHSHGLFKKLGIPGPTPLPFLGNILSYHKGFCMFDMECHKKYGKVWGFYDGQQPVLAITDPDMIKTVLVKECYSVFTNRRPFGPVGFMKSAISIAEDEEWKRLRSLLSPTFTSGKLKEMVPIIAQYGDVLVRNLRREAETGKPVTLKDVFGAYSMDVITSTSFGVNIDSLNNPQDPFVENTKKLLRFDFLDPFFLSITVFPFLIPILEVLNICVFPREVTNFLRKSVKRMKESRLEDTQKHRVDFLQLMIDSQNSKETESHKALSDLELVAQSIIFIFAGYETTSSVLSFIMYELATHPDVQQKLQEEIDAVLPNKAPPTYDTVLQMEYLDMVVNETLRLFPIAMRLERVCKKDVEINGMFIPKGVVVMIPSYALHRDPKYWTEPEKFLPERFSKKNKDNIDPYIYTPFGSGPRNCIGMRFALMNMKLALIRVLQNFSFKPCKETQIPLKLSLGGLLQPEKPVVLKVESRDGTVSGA

Cytochrome P450 2D6 [7] = target: T6, Cytochrome P450 2D6 (Homo sapiens, UniProt P10635); experiment: Inhibition of human recombinant CYP2D6 coexpressed in Escherichia coli; type: ADME; how it was run: as §3
T6 sequence (P10635 whole entry): as the sequence (P10635 whole entry) above

Cytochrome P450 2C19 [8] = target: T3, Cytochrome P450 2C19; experiment: Activity of human recombinant CYP2C19 assessed as enzyme contribution towards compound metabolism at 37 degC; type: ADME; how it was run: as §2
Cytochrome P450 2C9 [9] = target: T7, Cytochrome P450 2C9 (Homo sapiens, UniProt P11712); experiment: Activity of human recombinant CYP2C9 assessed as enzyme contribution towards compound metabolism at 37 degC; type: ADME; how it was run: as §2
T7 sequence (P11712 whole entry): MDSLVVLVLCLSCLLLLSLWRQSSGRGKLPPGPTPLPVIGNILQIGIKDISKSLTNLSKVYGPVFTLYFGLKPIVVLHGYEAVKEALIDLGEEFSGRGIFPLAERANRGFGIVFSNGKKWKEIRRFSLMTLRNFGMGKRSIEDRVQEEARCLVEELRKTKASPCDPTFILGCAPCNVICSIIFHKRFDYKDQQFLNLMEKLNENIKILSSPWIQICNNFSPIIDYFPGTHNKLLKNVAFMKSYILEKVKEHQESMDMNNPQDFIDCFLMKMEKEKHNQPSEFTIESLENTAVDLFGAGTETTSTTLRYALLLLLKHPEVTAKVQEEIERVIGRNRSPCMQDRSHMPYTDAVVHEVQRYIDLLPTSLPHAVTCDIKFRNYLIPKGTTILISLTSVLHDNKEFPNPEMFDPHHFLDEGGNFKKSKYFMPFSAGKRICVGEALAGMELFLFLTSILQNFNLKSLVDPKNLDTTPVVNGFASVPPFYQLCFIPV

CYP2C19 = CYP2C19 (Homo sapiens, UniProt P33261); experiment: Time dependent inhibition of human recombinant CYP2C19 coexpressed in Escherichia coli at 50 uM using mephenytoin as probe; type: ADME; how it was run: as §1
CYP2C19, sequence (P33261 whole entry): as the sequence (P33261 whole entry, canonical isoform) above

CYP3A4 = CYP3A4 (Homo sapiens, UniProt P08684); experiment: Time dependent inhibition of human recombinant CYP3A4 coexpressed in Escherichia coli at 50 uM using midazolam as probe; type: ADME; how it was run: as §1
CYP3A4, sequence (P08684 whole entry): as the sequence (P08684 whole entry) above

CYP2C8 = target: T8, CYP2C8 (Homo sapiens, UniProt P10632); experiment: Time dependent inhibition of human recombinant CYP2C8 coexpressed in Escherichia coli at 50 uM using amodiaquine as probe; type: ADME; how it was run: as §1
T8 sequence (P10632 whole entry): T4 sequence (P10632 whole entry)

CYP2C9 = CYP2C9 (Homo sapiens, UniProt P11712); experiment: Time dependent inhibition of human recombinant CYP2C9 coexpressed in Escherichia coli at 50 uM using diclofenac as probe; type: ADME; how it was run: as §1
CYP2C9, sequence (P11712 whole entry): as the sequence (P11712 whole entry) above

Cytochrome P450 3A4 [10] = target: T5, Cytochrome P450 3A4; experiment: Inhibition of human recombinant CYP3A4 coexpressed in Escherichia coli; type: ADME; how it was run: as §3
Cytochrome P450 2C9 [11] = target: T7, Cytochrome P450 2C9; experiment: Inhibition of human recombinant CYP2C9 coexpressed in Escherichia coli; type: ADME; how it was run: as §3
Cytochrome P450 2C8 [12] = target: T4, Cytochrome P450 2C8; experiment: Activity of human recombinant CYP2C8 assessed as enzyme contribution towards compound metabolism at 37 degC; type: ADME; how it was run: as §2
Cytochrome P450 2D6 [13] = target: T6, Cytochrome P450 2D6; experiment: Activity of human recombinant CYP2D6 assessed as enzyme contribution towards compound metabolism at 37 degC; type: ADME; how it was run: as §2
[14] = Dissociation constant, pKa of the compound; type: physicochemical
[15] = Lipophilicity, log D of the compound at pH 7.4; type: physicochemical; details: buffer
[16] = target: Voltage-gated inwardly rectifying potassium channel KCNH2 (Homo sapiens, UniProt Q12809); experiment: Inhibition of human ERG channel expressed in CHO cells by patch clamp assay
Voltage-gated inwardly rectifying potassium channel KCNH2, sequence (Q12809 whole entry): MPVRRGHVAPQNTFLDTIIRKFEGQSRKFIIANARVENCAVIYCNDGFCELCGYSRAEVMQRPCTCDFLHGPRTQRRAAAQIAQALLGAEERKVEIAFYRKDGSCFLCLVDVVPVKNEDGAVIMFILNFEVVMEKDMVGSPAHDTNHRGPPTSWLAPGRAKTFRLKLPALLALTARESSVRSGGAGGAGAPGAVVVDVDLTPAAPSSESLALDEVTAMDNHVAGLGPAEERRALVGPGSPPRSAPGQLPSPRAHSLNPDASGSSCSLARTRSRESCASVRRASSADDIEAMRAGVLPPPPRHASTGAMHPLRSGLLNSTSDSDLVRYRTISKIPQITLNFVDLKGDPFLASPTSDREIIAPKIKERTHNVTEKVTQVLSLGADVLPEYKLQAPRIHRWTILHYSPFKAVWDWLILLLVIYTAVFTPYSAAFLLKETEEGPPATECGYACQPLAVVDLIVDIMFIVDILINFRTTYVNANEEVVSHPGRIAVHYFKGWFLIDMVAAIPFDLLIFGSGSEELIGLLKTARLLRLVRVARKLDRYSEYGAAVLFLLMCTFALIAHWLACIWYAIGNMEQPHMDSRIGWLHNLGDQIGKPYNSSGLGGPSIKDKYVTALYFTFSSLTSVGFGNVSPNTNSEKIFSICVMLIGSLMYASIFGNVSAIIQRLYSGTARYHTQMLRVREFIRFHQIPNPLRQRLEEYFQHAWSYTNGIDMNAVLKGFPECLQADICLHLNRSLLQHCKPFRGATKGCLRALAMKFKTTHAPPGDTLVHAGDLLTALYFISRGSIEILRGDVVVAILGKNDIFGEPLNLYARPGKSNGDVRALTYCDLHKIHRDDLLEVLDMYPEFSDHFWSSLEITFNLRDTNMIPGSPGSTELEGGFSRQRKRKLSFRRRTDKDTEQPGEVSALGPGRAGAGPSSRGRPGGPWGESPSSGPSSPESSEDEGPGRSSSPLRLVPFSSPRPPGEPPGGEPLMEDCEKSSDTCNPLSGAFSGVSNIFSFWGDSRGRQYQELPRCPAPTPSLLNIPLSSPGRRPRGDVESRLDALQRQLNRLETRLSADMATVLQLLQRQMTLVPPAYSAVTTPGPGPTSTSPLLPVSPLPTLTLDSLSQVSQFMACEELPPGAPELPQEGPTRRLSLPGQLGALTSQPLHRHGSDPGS

## c1cc(-c2noc(C3CCCCC3)n2)ccn1
[1]
  microsomal CLint: 83 µL/min/mg
CYP2D6
  inhibition at 50 µM: < 9%
Cytochrome P450 1A2 [2]
  Activity: 29.5%
CYP1A2
  inhibition at 50 µM: < 7%
Cytochrome P450 2C19 [3]
  IC50: 1.2 µM
Cytochrome P450 1A2 [4]
  IC50: 2.4 µM
Cytochrome P450 2C8 [5]
  IC50: > 20 µM
Cytochrome P450 3A4 [6]
  Activity: 17.7%
Cytochrome P450 2D6 [7]
  IC50: 10 µM
Cytochrome P450 2C19 [8]
  Activity: 38%
Cytochrome P450 2C9 [9]
  CYP isoform contribution to compound metabolism: 4.7%
CYP2C19
  inhibition at 50 µM: < 12%
CYP3A4
  inhibition at 50 µM: < 7%
CYP2C8
  inhibition at 50 µM: < 13%
CYP2C9
  inhibition at 50 µM: < 19%
Cytochrome P450 3A4 [10]
  IC50: 10.2 µM
Cytochrome P450 2C9 [11]
  IC50: 17.6 µM
Cytochrome P450 2C8 [12]
  Activity: 1.5%
Cytochrome P450 2D6 [13]
  Activity: 8.6%

## c1ccc(-c2nnc(CN3CCN(Cc4nc5ccccc5s4)CC3)o2)cc1
[14]
  pKa: 4.4
[15]
  logD: 3.9
[16]
  IC50: 30 µM

## c1cncc(-c2ccc(-c3nnc(C4CN5CCC4CC5)o3)o2)c1 (stereo unspecified)
[14]
  pKa: 9.1
[15]
  logD: < 0
[16]
  IC50: 20.2 µM

## c1cncc(-c2ccc(-c3noc(C4CN5CCC4CC5)n3)o2)c1 (stereo unspecified)
[14]
  pKa: 8.8
[15]
  logD: 0.7
[16]
  IC50: 6.4 µM

## CN(Cc1nc2ccccc2c(=O)[nH]1)Cc1nnc(-c2ccccc2)o1
[14]
  pKa: 2.3
[15]
  logD: 2
[16]
  IC50: > 33 µM

## CN(Cc1nc2ccccc2c(=O)[nH]1)Cc1nc(-c2ccccc2)no1
[14]
  pKa: 2.1
[15]
  logD: 3.1

## O=C(NC1CCCCC1)c1nc(CS(=O)(=O)c2ccccc2)no1
[1]
  microsomal CLint: 50 µL/min/mg
CYP2D6
  inhibition at 50 µM: < 9%
Cytochrome P450 1A2 [2]
  Activity: 0.2%
CYP1A2
  inhibition at 50 µM: < 7%
Cytochrome P450 2C19 [3]
  IC50: > 20 µM
Cytochrome P450 1A2 [4]
  IC50: > 20 µM
Cytochrome P450 2C8 [5]
  IC50: > 20 µM
Cytochrome P450 3A4 [6]
  Activity: 91.5%
Cytochrome P450 2D6 [7]
  IC50: > 20 µM
Cytochrome P450 2C19 [8]
  Activity: 7.9%
Cytochrome P450 2C9 [9]
  CYP isoform contribution to compound metabolism: 0.3%
CYP2C19
  inhibition at 50 µM: < 19%
CYP3A4
  inhibition at 50 µM: < 7%
CYP2C8
  inhibition at 50 µM: < 13%
CYP2C9
  inhibition at 50 µM: < 19%
Cytochrome P450 3A4 [10]
  IC50: > 20 µM
Cytochrome P450 2C9 [11]
  IC50: > 20 µM
Cytochrome P450 2C8 [12]
  Activity: 0%
Cytochrome P450 2D6 [13]
  Activity: 0.1%

## O=C(NCc1ccncc1)c1nc(CS(=O)(=O)c2ccccc2)no1
[1]
  microsomal CLint: 93 µL/min/mg
CYP2D6
  inhibition at 50 µM: < 11%
Cytochrome P450 1A2 [2]
  Activity: 0%
CYP1A2
  inhibition at 50 µM: < 10%
Cytochrome P450 2C19 [3]
  IC50: 1.3 µM
Cytochrome P450 1A2 [4]
  IC50: > 20 µM
Cytochrome P450 2C8 [5]
  IC50: > 20 µM
Cytochrome P450 3A4 [6]
  Activity: 99.8%
Cytochrome P450 2D6 [7]
  IC50: 9.4 µM
Cytochrome P450 2C19 [8]
  Activity: 0.1%
Cytochrome P450 2C9 [9]
  CYP isoform contribution to compound metabolism: 0.1%
CYP2C19
  inhibition at 50 µM: < 12%
CYP3A4
  inhibition at 50 µM: 42%
CYP2C8
  inhibition at 50 µM: < 14%
CYP2C9
  inhibition at 50 µM: < 19%
Cytochrome P450 3A4 [10]
  IC50: 14.6 µM
Cytochrome P450 2C9 [11]
  IC50: 2.2 µM
Cytochrome P450 2C8 [12]
  Activity: 0%
Cytochrome P450 2D6 [13]
  Activity: 0.1%
